In ChEMBL document CHEMBL1140723, “Positive and negative modulation of group I metabotropic glutamate receptors” (J Med Chem, 2008):
Calls of active or inactive are those of the source. No cut-off for these calls is given here.

Experiments:
[1] = target: T1, Metabotropic glutamate receptor 1 (Rattus norvegicus, UniProt P23385); assay: Antagonist activity at rat mGluR1 expressed in cerebellar granule cells assessed as accumulation of [3H]inositol phosphate; assay type: functional, cell-based
[2] = target: Metabotropic glutamate receptor 5 (Rattus norvegicus) (UniProt P31424); assay: Displacement of [3H]MPEP from rat mGluR5 upto 10 uM
Chain of Metabotropic glutamate receptor 5 (Rattus norvegicus) (P31424 21-1203 limits assumed): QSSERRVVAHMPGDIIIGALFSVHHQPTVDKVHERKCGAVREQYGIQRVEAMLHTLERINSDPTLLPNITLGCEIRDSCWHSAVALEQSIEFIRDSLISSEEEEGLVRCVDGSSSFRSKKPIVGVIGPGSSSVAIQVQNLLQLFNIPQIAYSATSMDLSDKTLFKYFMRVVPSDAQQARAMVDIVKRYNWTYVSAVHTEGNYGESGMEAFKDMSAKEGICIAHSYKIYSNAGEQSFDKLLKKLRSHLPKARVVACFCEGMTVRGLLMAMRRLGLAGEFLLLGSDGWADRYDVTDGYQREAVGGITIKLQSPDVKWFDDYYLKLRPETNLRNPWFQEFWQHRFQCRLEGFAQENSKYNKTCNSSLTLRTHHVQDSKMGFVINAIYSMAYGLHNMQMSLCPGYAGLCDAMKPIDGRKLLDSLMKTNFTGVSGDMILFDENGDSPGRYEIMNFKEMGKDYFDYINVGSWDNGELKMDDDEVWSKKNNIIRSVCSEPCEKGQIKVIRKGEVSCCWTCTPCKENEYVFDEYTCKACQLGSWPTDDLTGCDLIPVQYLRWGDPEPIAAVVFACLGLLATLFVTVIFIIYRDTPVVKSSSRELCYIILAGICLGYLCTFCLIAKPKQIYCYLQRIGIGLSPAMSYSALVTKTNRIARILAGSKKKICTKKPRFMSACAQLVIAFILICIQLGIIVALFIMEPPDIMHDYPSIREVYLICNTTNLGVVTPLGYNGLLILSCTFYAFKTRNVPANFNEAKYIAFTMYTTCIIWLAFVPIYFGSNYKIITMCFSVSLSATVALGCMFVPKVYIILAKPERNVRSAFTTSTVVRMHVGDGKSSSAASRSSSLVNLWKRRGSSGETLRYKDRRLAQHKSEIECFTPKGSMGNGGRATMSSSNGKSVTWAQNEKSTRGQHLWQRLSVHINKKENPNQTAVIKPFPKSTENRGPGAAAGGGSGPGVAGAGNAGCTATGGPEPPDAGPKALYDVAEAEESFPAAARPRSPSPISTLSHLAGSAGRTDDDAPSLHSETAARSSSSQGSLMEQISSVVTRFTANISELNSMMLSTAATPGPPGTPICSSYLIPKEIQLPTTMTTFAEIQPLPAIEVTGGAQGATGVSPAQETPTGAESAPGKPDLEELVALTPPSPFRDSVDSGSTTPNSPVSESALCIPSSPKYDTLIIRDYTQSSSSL
Method in brief: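 Membranes were washed four times in 50 mM Tris-HCl pH 8.0 and resuspended in 50 mM Tris-HCl pH 7.5. 125–250 µg protein was incubated with 5 nM [3H]MPEP and test agent (up to 10 µM), up to 5% DMSO, 60 min at RT. Nonspecific binding: 10 µM MPEP. Filtered on glass fibre filters, rinsed with ice-cold buffer, then scintillation counted.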

[3] = target: T2, Metabotropic glutamate receptor 5 (Rattus norvegicus, UniProt P31424); assay: Antagonist activity at mGluR5 in Sprague-Dawley rat astrocyte assessed as L-quisqualate induced potentiation of intracellular calcium level by FLIPR assay; assay type: functional, cell-based
[4] = target: T3, Metabotropic glutamate receptor 5 (Homo sapiens, UniProt P41594); assay: Positive modulation of human mGluR5 assessed as fold left shift of L-glutamate EC50 by calcium FLIPR assay
Target sequence in this assay (P41594 21-1212 limits assumed): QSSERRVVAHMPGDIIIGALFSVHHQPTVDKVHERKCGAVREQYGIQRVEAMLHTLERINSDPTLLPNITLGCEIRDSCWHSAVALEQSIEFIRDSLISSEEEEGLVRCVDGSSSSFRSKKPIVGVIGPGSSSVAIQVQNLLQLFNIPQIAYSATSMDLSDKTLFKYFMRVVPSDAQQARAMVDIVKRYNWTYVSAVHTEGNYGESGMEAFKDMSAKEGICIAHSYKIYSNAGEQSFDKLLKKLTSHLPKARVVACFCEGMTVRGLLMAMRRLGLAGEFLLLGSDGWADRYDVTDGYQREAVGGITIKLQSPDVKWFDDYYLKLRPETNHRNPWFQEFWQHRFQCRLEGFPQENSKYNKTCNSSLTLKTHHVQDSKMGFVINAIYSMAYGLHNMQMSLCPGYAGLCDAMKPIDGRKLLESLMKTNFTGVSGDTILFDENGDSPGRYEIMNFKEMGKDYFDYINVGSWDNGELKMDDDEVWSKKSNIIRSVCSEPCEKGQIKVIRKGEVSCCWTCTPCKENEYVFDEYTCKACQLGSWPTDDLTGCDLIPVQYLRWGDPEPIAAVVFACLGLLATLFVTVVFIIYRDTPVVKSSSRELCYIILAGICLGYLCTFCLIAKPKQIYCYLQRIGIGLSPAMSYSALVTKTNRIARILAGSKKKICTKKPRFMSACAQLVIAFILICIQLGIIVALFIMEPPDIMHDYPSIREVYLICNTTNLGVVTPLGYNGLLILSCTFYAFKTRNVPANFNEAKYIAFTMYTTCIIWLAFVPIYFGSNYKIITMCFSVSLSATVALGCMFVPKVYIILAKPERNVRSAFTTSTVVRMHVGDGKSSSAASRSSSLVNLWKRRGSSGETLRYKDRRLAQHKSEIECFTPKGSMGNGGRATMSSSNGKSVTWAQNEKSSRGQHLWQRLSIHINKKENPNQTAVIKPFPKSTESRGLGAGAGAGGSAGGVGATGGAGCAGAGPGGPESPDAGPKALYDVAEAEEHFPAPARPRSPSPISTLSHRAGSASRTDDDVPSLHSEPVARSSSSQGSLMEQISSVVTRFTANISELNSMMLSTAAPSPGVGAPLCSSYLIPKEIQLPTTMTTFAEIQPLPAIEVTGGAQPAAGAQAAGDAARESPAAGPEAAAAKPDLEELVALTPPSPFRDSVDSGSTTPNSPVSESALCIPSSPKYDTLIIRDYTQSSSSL

[5] = target: Metabotropic glutamate receptor 5 (Rattus norvegicus) (UniProt P31424); assay: Positive modulation of rat mGluR5 assessed as fold left shift of L-quisqualate EC50 by calcium FLIPR assay
[6] = target: T3, Metabotropic glutamate receptor 5; assay: Antagonist activity at human mGluR5 expressed in CHO cells assessed as L-glutamate induced potentiation of intracellular calcium level by FLIPR assay; assay type: functional, cell-based
Method in brief: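 Human mGluR5 FLIPR calcium assay. Cells were loaded with Ca-sensitive dye for 2 h at RT in HEPES-buffered saline, pH 7.3. The dye kit contained glutamic-pyruvate transferase, Na-pyruvate and pyridoxal phosphate to avoid glutamate build-up. Compounds were preincubated 5 min before L-glutamate, and the intracellular calcium rise was read as RFU.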
Target sequence in this assay (P41594 whole entry): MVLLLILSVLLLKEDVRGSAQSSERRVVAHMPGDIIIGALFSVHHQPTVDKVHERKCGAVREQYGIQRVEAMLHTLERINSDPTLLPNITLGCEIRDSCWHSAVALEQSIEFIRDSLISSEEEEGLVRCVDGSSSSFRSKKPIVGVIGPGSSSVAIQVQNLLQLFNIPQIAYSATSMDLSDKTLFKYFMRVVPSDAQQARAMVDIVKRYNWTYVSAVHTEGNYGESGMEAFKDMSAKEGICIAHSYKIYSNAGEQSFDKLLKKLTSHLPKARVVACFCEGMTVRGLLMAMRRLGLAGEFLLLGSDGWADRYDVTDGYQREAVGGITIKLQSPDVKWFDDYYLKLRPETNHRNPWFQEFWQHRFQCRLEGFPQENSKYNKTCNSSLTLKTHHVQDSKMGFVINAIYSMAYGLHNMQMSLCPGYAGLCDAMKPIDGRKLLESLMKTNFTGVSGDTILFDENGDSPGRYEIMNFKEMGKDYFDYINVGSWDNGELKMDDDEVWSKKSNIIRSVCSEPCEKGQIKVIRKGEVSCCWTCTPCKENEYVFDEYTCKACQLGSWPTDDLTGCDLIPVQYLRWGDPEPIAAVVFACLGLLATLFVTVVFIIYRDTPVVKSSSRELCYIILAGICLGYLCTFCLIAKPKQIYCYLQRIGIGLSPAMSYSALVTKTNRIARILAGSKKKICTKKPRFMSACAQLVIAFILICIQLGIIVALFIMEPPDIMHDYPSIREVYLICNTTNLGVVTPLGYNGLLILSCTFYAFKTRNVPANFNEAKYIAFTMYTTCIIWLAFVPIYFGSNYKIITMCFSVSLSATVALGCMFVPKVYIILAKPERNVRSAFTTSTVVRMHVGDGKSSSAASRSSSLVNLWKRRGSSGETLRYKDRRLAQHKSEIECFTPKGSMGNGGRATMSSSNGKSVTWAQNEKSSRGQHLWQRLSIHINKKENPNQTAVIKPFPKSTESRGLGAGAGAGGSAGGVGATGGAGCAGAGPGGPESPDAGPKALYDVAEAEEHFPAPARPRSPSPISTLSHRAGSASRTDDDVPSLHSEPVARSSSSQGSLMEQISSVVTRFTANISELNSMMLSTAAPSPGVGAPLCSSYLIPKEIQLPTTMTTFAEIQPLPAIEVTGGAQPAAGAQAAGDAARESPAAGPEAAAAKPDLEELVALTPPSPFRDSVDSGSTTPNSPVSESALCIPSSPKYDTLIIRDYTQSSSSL

[7] = target: T2, Metabotropic glutamate receptor 5; assay: Displacement of [3H]MPEP from rat mGluR5
[8] = target: T1, Metabotropic glutamate receptor 1; assay: (§1) Antagonist activity at rat mGluR1 by FLIPR assay; assay type: functional
[9] = target: T3, Metabotropic glutamate receptor 5; assay: Reversal of antagonist activity at human mGluR5 expressed in CHO cells in presence of L-glutamate mGluR5 agonist at 10 uM by FLIPR assay; assay type: functional, cell-based
Target sequence in this assay (P41594 21-1212 limits assumed): as the sequence (P41594 21-1212 limits assumed) above

[10] = target: Metabotropic glutamate receptor 5 (Rattus norvegicus) (UniProt P31424); assay: Reversal of antagonist activity at Sprague-Dawley rat astrocyte mGluR5 in presence of L-quisqualate mGluR5 agonist at 10 uM by FLIPR assay; assay type: functional
[11] = target: Metabotropic glutamate receptor 1 (Rattus norvegicus) (UniProt P23385); assay: as §1; assay type: functional
Chain of Metabotropic glutamate receptor 1 (Rattus norvegicus) (P23385 19-1199 limits assumed): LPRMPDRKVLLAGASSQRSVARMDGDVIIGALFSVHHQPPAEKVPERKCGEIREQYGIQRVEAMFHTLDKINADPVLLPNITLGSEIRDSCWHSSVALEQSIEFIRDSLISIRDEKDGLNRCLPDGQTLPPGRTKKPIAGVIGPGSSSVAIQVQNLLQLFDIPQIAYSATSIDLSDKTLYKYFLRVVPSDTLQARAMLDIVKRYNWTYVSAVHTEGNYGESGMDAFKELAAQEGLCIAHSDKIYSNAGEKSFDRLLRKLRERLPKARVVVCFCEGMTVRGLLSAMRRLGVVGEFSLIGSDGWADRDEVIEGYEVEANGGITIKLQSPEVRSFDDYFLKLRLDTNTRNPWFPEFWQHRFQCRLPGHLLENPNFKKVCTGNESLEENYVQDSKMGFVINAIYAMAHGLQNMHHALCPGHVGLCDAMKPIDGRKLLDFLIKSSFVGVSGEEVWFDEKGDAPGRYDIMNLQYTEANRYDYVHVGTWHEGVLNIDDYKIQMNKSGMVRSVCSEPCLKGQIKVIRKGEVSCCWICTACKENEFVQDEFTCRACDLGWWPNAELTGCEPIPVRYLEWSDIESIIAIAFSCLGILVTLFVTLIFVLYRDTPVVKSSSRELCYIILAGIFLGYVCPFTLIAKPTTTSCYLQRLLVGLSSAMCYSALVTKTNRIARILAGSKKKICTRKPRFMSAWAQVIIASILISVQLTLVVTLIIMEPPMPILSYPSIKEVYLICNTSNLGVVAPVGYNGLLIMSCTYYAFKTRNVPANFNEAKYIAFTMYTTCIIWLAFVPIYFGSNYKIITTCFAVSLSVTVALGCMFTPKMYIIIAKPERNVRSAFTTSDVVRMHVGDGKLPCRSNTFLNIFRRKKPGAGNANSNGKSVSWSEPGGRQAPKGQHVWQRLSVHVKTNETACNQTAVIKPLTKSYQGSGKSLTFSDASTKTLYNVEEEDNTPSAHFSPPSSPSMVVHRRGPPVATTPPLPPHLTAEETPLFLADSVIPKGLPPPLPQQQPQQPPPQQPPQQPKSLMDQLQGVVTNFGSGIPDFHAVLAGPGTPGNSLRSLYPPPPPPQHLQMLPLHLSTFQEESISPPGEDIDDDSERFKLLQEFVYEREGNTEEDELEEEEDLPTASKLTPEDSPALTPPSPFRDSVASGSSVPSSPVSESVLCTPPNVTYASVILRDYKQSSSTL

| SMILES | IC50 [1] | Activity [2] | IC50 [7] | further results |
| --- | --- | --- | --- | --- |
| CCc1nc(C#N)c(N2CCc3ccccc3CC2)nc1C | 6 nM |  |  |  |
| CC1(C)CC(=O)c2cc(C#N)c(N3CCN(c4ccc(F)cc4)CC3)nc2C1 | 160 nM | inactive |  |  |
| CC1(C)CC(=O)c2cc(C#N)c(NCc3ccccc3)nc2C1 | 2500 nM | inactive |  |  |
| OC1CCCc2nc(C#Cc3ccccc3)ccc21 (stereo not given) |  |  |  | EC50 [3]: 490 nM; Activity [4]: 2; Activity [5]: 2.2; EC50 [6]: 1130 nM; Ki [7]: 7600 nM |
| CN(Cc1ccccc1)c1nc2c(cc1C#N)C(=O)CC(C)(C)C2 | 5300 nM | inactive |  |  |
| CC1(C)CC(=O)c2cc(C#N)c(N3CC=C(c4ccc(F)cc4)CC3)nc2C1 | 110 nM | inactive |  |  |
| CC1(C)CC(=O)c2cc(Cl)c(NC3CCCC3)nc2C1 |  |  |  | IC50 [8]: 7900 nM |
| COc1ccc(N2CCN(c3nc4c(cc3C#N)C(=O)CC(C)(C)C4)CC2)cc1 | 7600 nM | inactive |  |  |
| O=C1CCCc2nc(C#Cc3ccccn3)ccc21 |  |  | 60000 nM | Ki [7]: 2360 nM |
| COC(=O)c1ccc(C#Cc2ccccc2)nc1 |  |  | 4600 nM | Ki [7]: 1400 nM |
| O=C1CCCc2nc(C#Cc3ccccc3)ccc21 |  |  |  | Activity [9]: Active; EC50 [3]: 34 nM; Activity [10]: Active; Activity [4]: 3.2; Activity [5]: 2; Ki [7]: 800 nM |
| C(#Cc1ccc2c(n1)CCCC2)c1ccccc1 |  |  | 510 nM | Ki [7]: 1500 nM |
| O=C(NC12CC3CC(CC(C3)C1)C2)c1ccc2ccccc2n1 | 440 nM |  |  |  |
| O[C@H]1CCCc2nc(C#Cc3ccccc3)ccc21 |  |  |  | EC50 [3]: 250 nM; Activity [4]: 2.5; Activity [5]: 2; EC50 [6]: 1080 nM; Ki [7]: 9280 nM |
| O[C@@H]1CCCc2nc(C#Cc3ccccc3)ccc21 |  |  |  | EC50 [3]: 180 nM; Activity [4]: 2.5; Activity [5]: 3.1; EC50 [6]: 980 nM; Ki [7]: 4710 nM |
| CCCCCCNc1nc2c(cc1C#N)C(=O)CC(C)(C)C2 | 2600 nM | inactive |  |  |
| CN(C)C(=O)c1cc2c(nc1NC1CCCC1)CC(C)(C)CC2=O |  |  | 58000 nM | IC50 [8]: 21000 nM |
| CCCNc1nc2c(cc1C#N)C(=O)CC(C)(C)C2 | 2300 nM | inactive |  |  |
| N#Cc1cc2c(nc1NC1CCCCC1)CCCC2=O | 3000 nM | inactive |  |  |
| CC1(C)CC(=O)c2cc(C#N)c(NC34CC5CC(CC(C5)C3)C4)nc2C1 |  | inactive |  |  |
| CC1(C)CC(=O)c2cc(C#N)c(N3CCN(c4ccccc4)CC3)nc2C1 | 130 nM | inactive |  |  |
| CC1(C)CC(=O)c2cc(C#N)c(NC3Cc4ccccc4C3)nc2C1 | 1900 nM | inactive |  |  |
| CC1(C)CCc2nc(C#Cc3ccccc3)ccc2C1=O |  |  | 23 nM | Ki [7]: 51 nM |
| CC1(C)CC(=O)c2cc(Br)c(N3CCN(c4ccc(F)cc4)CC3)nc2C1 | ≤ 1000 nM |  | 37000 nM |  |
| CC1(C)CC(=O)c2cc([N+](=O)[O-])c(NC3CC=C(c4ccc(F)cc4)CC3)nc2C1 (stereo not given) |  | inactive |  | IC50 [8]: 12000 nM |
| CC1(C)CC(=O)c2cc(Br)c(NC3CCCC3)nc2C1 |  |  | 29000 nM | Activity [11]: inactive |
| O=C(NC12CC3CC(CC(C3)C1)C2)c1cnc2ccccc2c1 | 52 nM |  |  |  |

Further lines, with some results ahead:

| IC50 [1] | Activity [2] | IC50 [7] | SMILES | further results |
| --- | --- | --- | --- | --- |
| 4000 nM | inactive |  | CC1(C)CC(=O)c2cc(C#N)c(NC3CCCCC3)nc2C1 |  |
| 5 nM |  |  | O=C(NC12CC3CC(CC(C3)C1)C2)c1cnc2ccccc2n1 |  |
| 1700 nM | inactive |  | CCCCNc1nc2c(cc1C#N)C(=O)CC(C)(C)C2 |  |
| 25000 nM |  | 80000 nM | CN(Cc1ccccc1)c1nc2c(cc1C#N)C(=O)CCC2 |  |
|  | inactive |  | CC1(C)CC(=O)c2cc(-c3nn[nH]n3)c(NC3CCCC3)nc2C1 | IC50 [8]: 13000 nM |
| 10400 nM | inactive |  | O=C1CCCc2nc(N3CCN(c4ccccc4)CC3)ccc21 |  |
|  | inactive |  | CC1(C)CC(=O)c2cc(C(=O)O)c(NC3CCCC3)nc2C1 | IC50 [8]: 23000 nM |
| 45000 nM |  | 8100 nM | CC1(C)CC(=O)c2ccc(NCc3ccccc3)nc2C1 |  |
|  | inactive |  | CC1(C)CC(=O)c2cc(N3CCOCC3)c(N3CC=C(c4ccc(F)cc4)CC3)nc2C1 | IC50 [8]: 15000 nM |
| 7000 nM |  |  | O=C(NC12CC3CC(CC(C3)C1)C2)c1cnccn1 |  |
| 78 nM |  | 49000 nM | CC1(C)CC(=O)c2cc(C#N)c(NC3CCCC3)nc2C1 |  |
| 4800 nM |  | 57000 nM | CC1(C)CC(=O)c2cc(C#N)c(SCc3ccccc3)nc2C1 |  |
| 21000 nM |  | 12000 nM | CC1(C)CC(=O)c2ccc(OCc3ccccc3)nc2C1 |  |
| 1500 nM | inactive |  | CC1(C)CC(=O)c2cc(C#N)c(N3CCc4ccccc4C3)nc2C1 |  |
|  | inactive |  | CC1(C)CC(=O)c2cc(-c3cncnc3)c(NC3CCCC3)nc2C1 | Activity [11]: inactive |
|  |  | 80 nM | COC1CCCc2nc(C#Cc3ccccc3)ccc21 (stereo not given) | Ki [7]: 139 nM |
| 25000 nM |  | 1900 nM | O=C1CCCc2nc(OCc3ccccc3)ccc21 |  |
|  |  | 2600 nM | CC1(C)CC(=O)c2ccc(C#Cc3ccccn3)nc2C1 | Ki [7]: 210 nM |
| 30000 nM | inactive |  | N#Cc1cc2c(nc1SCc1ccccc1)CCCC2=O |  |
| < 1000 nM | inactive |  | CC1(C)CC(=O)c2cc(C#N)c(N3CC=C(c4ccccc4)CC3)nc2C1 |  |
